Assay results pooled from the literature.
Target: Mitogen-activated protein kinase kinase kinase 9 (MAP3K9, Homo sapiens, UniProt P80192)

CN(C)c1nccc(-c2cnn3ncccc23)n1
remaining binding (binding; 1 µM): 100%

c1cncc(-c2cccc(Nc3nccc(NC4CCCCC4)n3)c2)c1
remaining binding (binding, competition with immobilised ligand; 10 µM): 19%

C[C@@H](c1ccc(-n2cnc3c(N)ncnc32)cc1)N1CCc2nn(C)c(Cc3ccccc3)c2C1=O
remaining binding (binding, competition with immobilised ligand; 0.1 µM): 95%

Nc1ncc2c(n1)-c1c([nH]c3ccc(C#CC4CC4)cc13)CCCC2
remaining binding (binding, competition with immobilised ligand; 1 µM): 100%

CO[C@@H](C)c1c(Nc2ccc([C@@H](N(C)C(=O)C3CCS(=O)(=O)CC3)C(F)(F)F)cc2)cnc2cc(Cl)nn12
remaining binding (cell-free assay, competition with immobilised ligand; 1 µM): 81%

COc1ccnn2ncc(-c3ccnc(N(C)C)n3)c12
remaining binding (binding; 1 µM): 91%

COc1cnc(Nc2cccc(S(N)(=O)=O)c2)nc1N1CCN(c2ccccc2)C(=O)C1
remaining binding (binding, competition with immobilised ligand; 1 µM): 98%

CN(CCCC(F)(F)F)c1nccc(-c2cnn3ncccc23)n1
remaining binding (binding; 1 µM): 88%

O=C(NCCCN1CCOCC1)c1ccc(Nc2nccc(-c3cc4ccccc4s3)n2)cc1
remaining binding (binding, competition with immobilised ligand; 1 µM): 14%

F[C@@H]1CCN(c2nccc(-c3cnn4ncccc34)n2)C1
remaining binding (binding; 1 µM): 78%

O=C(NS(=O)(=O)c1ccc(NCC2CCOCC2)c([N+](=O)[O-])c1)c1ccc(N2CCN(Cc3ccc(C(F)(F)F)cc3-c3ccc(Cl)cc3)CC2)cc1Oc1cnc2[nH]ccc2c1
remaining binding (cell-free assay, competition with immobilised ligand; 1 µM): 100%

C[C@H]1CCN(c2nccc(-c3cnn4ncccc34)n2)C1
remaining binding (binding; 1 µM): 100%

C=CC(=O)N1CCC(C(=O)NCC(=O)N2CCN(c3nc(-c4cnc(N)nc4C(F)F)nc(N4CCOCC4)n3)CC2)CC1
remaining binding (binding, competition with immobilised ligand; 1 µM): 96%

CN(C)C(=O)Cn1cc(-c2nc([C@@](C)(c3ccc(-c4cnc(N)nc4)cc3)C3CC3)no2)cn1
remaining binding (cell-free assay, competition with immobilised ligand; 1 µM): 100%

O=C(NCCCN1CCOCC1)c1ccc(Nc2ncc(Cl)c(-c3ccc(Cl)s3)n2)cc1
remaining binding (binding, competition with immobilised ligand; 1 µM): 11%

C[C@@H](c1cccc(C#N)c1)n1cc(Cl)cc(C(N)=O)c1=N
remaining binding (cell-free assay, competition with immobilised ligand; 1 µM): 100%

COc1ncc2cc3ccccc3nc2c1C#N
remaining binding (cell-free assay, competition with immobilised ligand; 5 µM): 97%

Cc1nccc(COC(=O)N2C[C@@H]3[C@@H](CNC(=O)c4ccc5[nH]nnc5c4)[C@@H]3C2)n1
remaining binding (cell-free assay, competition with immobilised ligand; 1 µM): 89%

O=C(NCC1CCOCC1)c1n[nH]cc1NC(=O)c1c(F)cccc1F
remaining binding (binding, competition with immobilised ligand; 1 µM): 100%

N#Cc1ccc(Nc2ccc3[nH]c(=O)[nH]c3c2)c(Cl)c1
remaining binding (cell-free assay, competition with immobilised ligand; 1 µM): 100%

O=C(c1ccc(Nc2nccc(-c3cc4ccccc4s3)n2)cc1)N1CCC(N2CCCC2)CC1
remaining binding (binding, competition with immobilised ligand; 1 µM): 27%

CC(=O)C1=C(C)N(c2cccc(C(F)(F)F)c2)C(=O)N[C@@H]1c1ccc(C#N)nc1
remaining binding (cell-free assay, competition with immobilised ligand; 1 µM): 94%

C[C@@H]1CN(c2ccc3ncc(-c4ccc5[nH]nc(C6CC6)c5c4)n3n2)C[C@H](C)O1
remaining binding (binding, competition with immobilised ligand; 50 nM): 96%

Cc1cc(C)c(-n2ccn3nc(-c4cccnc4)cc23)cc1NC(=O)c1cc(C#N)cc(S(F)(F)(F)(F)F)c1
remaining binding (cell-free assay, competition with immobilised ligand; 0.1 µM): 79.5%

N[C@H]1CCN(c2nccc(-c3cnn4ncccc34)n2)C1
remaining binding (binding; 1 µM): 87%
